This is an account of results in ChEMBL document CHEMBL2203053, “DNA binding acridine-thiazolidinone agents affecting intracellular glutathione” (Bioorg Med Chem, 2012).

Data set [1] relates to HL-60. As to the kind of experiment: Cytotoxicity against human HL60 cells after 72 hrs using trypan blue exclusion staining by DCC method. Particulars: HL-60, 72 h. It counts as functional, cell-based. The method in brief: (§1)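 For trypan blue dye-exclusion direct cell counting, HL-60 cells were seeded at 1 × 10⁵ cells/mL. Compound at 0–10 µM, or 1% DMSO control, was added after 24 h. Viable counts were taken after 24, 48 and 72 h. IC50 (50% inhibition of viability) came from growth curves, as mean ± S.D., n = 3.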

Data set [2] deals with HL-60. Briefly: Induction of necrosis in human HL60 cells assessed as cell shrinking at 5 uM after 24 hrs by propidium iodide staining based fluorescence microscopy. It counts as functional.
Data set [3] concerns HL-60. Briefly: Cytotoxicity against BSO pretreated human HL60 cells assessed as cell viability at 3 uM treated 6 hrs after BSO addition measured after 48 hrs by trypan blue exclusion assay. In kind it is functional, cell-based. The method in brief:
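HL-60 cells were pretreated 6 h with L-buthionine-sulfoximine (10 µM), then exposed to 1.5, 3.0 or 1.0 µM compound for 48 h. Viable cells were counted by trypan blue staining and expressed as percentage of all cells.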

Data set [4] concerns HL-60. As to the kind of experiment: Decrease in intracellular glutathione level in human HL60 cells at 2 uM after 24 hrs by spectrophotometric analysis. It counts as functional, cell-based.
Data set [5] has as its system HL-60. Briefly: Decrease in intracellular glutathione level in human HL60 cells at 2 uM after 2 hrs by spectrophotometric analysis. In kind it is functional, cell-based.
The test system of data set [6] is A2780. As to the kind of experiment: Drug uptake in human A2780 cells at 5 uM after 4 hrs by Hoechst staining based fluorescence microscopy. In kind it is ADME, cell-based. Particulars: a2780, 4 h.
The test system of data set [7] is HL-60. As to the kind of experiment: Drug uptake in human HL60 cells at 5 uM after 4 hrs by Hoechst staining based fluorescence microscopy. It counts as ADME, cell-based. The conditions noted are these: hl-60, 4 h. Summed up: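 HL-60 cells were exposed to 5 µM for 4 h at 37 °C, 5% CO₂, then washed in PBS. Intrinsic blue fluorescence was viewed by optical and fluorescence microscopy. Untreated control cells were stained with Hoechst 33342 (10 µM, 10 min).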

Data set [8] has as its system A2780. Briefly: Cytotoxicity against human A2780 cells after 72 hrs by MTT assay. It counts as functional, cell-based. Particulars: A2780, 72 h. Summed up:
(§2)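 HL-60, L1210 and A2780 cells were grown in RPMI 1640 with 10% FBS, penicillin and streptomycin at 37 °C, 5% CO₂; HL-60 and A2780 medium also had 2 mM glutamine. Cells were exposed to 0–30 µM for 48 or 72 h. Viability was read by MTT microculture tetrazolium assay and IC50 was determined.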

Data set [9] has as its system HL-60. As to the kind of experiment: Cytotoxicity against human HL60 cells after 48 hrs using trypan blue exclusion staining by DCC method. The conditions noted are these: HL-60, 48 h. It counts as functional, cell-based. Summed up: as §1
Data set [10] concerns A2780. Briefly: Cytotoxicity against human A2780 cells after 48 hrs by MTT assay. In kind it is functional, cell-based. The conditions noted are these: A2780, 48 h. The method in brief:
as §2

The subject of data set [11] is L1210. As to the kind of experiment: Cytotoxicity against mouse L1210 cells after 72 hrs by MTT assay. The conditions noted are these: L1210, 72 h. In kind it is functional, cell-based. Summed up: as §2
In general terms: Tetrazolium assays rely on reduction of a dye to a coloured formazan, in cell work by metabolically active cells.

Data set [12] deals with L1210. Briefly: Cytotoxicity against mouse L1210 cells after 48 hrs by MTT assay. It counts as functional, cell-based. Particulars: L1210, 48 h. Summed up:
as §2

Data set [13] deals with HL-60. As to the kind of experiment: Cytotoxicity against human HL60 cells after 48 hrs by MTT assay. In kind it is functional, cell-based. Particulars: HL-60, 48 h. The method in brief: as §2
Data set [14] concerns HL-60. Briefly: Cytotoxicity against human HL60 cells after 72 hrs by MTT assay. In kind it is functional, cell-based. The conditions noted are these: HL-60, 72 h. Summed up:
as §2

In data set [15] the test system is Nucleic Acid. Briefly: Ratio of acridine orange K to compound K for calf thymus DNA by spectrofluorimetry based McGhee von Hippel method. In kind it is nucleic-acid assay. The conditions noted are these: Bos taurus.
Data set [16] concerns Nucleic Acid. As to the kind of experiment: Ratio of daunomycin K to compound K for calf thymus DNA by spectrofluorimetry based McGhee von Hippel method. In kind it is nucleic-acid assay. Particulars: Bos taurus.
For data set [17], the system named is Nucleic Acid. As to the kind of experiment: Ratio of proflavine K to compound K for calf thymus DNA by spectrofluorimetry based McGhee von Hippel method. In kind it is nucleic-acid assay. The conditions noted are these: Bos taurus.
Data set [18] has as its system Nucleic Acid. As to the kind of experiment: Binding affinity to calf thymus DNA assessed as binding constant by spectrofluorimetry based McGhee von Hippel method. It counts as nucleic-acid assay. The conditions noted are these: Bos taurus. Summed up:
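Fluorescence titration used compound at 26.7 µM in 0.01 M Tris buffer (pH 7.4, 24 °C). ctDNA was added stepwise from 0 to 32 µM bp at 2 µM intervals until spectra stopped changing. Excitation was 384 nm and emission was read at 410–470 nm. Binding constant K was derived by the McGhee–von Hippel method from Scatchard plot data.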

Data set [19] has as its system Nucleic Acid. Briefly: Binding affinity to calf thymus DNA assessed as melting temperature at 5 uM at pH 7.1 by thermal denaturation assay. In kind it is nucleic-acid assay. The conditions noted are these: Bos taurus.
The test system of data set [20] is Nucleic Acid. Briefly: Binding affinity to calf thymus DNA assessed as hypochromicity at 25 uM by UV-visible spectrophotometry. In kind it is nucleic-acid assay. Particulars: Bos taurus. Summed up: (§3)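 Absorption spectra were taken in 0.01 M Tris buffer, pH 7.4. Compounds were diluted from DMSO stock to a final 25 µM. Sonicated calf thymus DNA in TE buffer was added at 0–30 µM bp, with concentration set by A260. Shift of λmax (free vs bound) and % hypochromicity were recorded.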

For data set [21], the system named is Nucleic Acid. As to the kind of experiment: Binding affinity to calf thymus DNA assessed as bathochromic shift at 25 uM by UV-visible spectrophotometry. In kind it is nucleic-acid assay. The conditions noted are these: Bos taurus. The method in brief: as §3

Usually IC50 stands for the concentration at which inhibition is half-maximal. Read a low IC50 as higher potency. The Tm is the temperature at which the thermal transition is half complete.

The source made the active and inactive calls. No cut-off for these calls is given here. Some results are limits rather than exact numbers.

Turning to `COC(=O)/C=C1\S/C(=N\c2c3ccccc3nc3ccccc23)N(C(C)(C)C)C1=O`, the IC50 was 2.8 µM in the data set with HL-60 [1]; 23.7 µM in the data set on A2780 [8]; 3.5 µM in the data set on HL-60 [9]; more than 30 µM in the data set with A2780 [10]; 20.9 µM in the data set on L1210 [11]; 17.9 µM in the data set on L1210 [12]. For the same molecule, the values for the IC50 in the data set with HL-60 [13] and with HL-60 [14] were 5.4 µM and 3.7 µM, respectively. The outcome in the data set with HL-60 [2], in the data set on HL-60 [3], with HL-60 [5] and in the data set on Nucleic Acid [21] was Active. The outcome in the data set on HL-60 [4] was inactive. In addition, the Drug uptake result with A2780 [6] and with HL-60 [7] was “Active” each time. Further, the Ratio in the data set on Nucleic Acid [15], in the data set on Nucleic Acid [16] and with Nucleic Acid [17] was 10 each time. Further, the K with Nucleic Acid [18] worked out at 1.37 ×10⁶ /M. For the same molecule, the Tm with Nucleic Acid [19] turned out to be 74 °C. For the same molecule, the Activity in the data set with Nucleic Acid [20] came to 31.2%.
